Experimental data from ChEMBL document CHEMBL1156750 (Bioorg Med Chem Lett, 2009).
“And” between values parts separate entries of the source, which are not always exact repeats. Equal values may be shown once.

Tests used:
[1] = Tmax in dog at 2 mg/kg, po; type: ADME, organism-based, Canis lupus familiaris; parameters: dose 2 mg/kg, route oral; details: in vivo
In short: (§1)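 Pharmacokinetics in fasted rat, dog and monkey, n = 3 per species. The compound was dosed at 10 mg/mL in PEG400/water (1:1, v/v). Doses were 10 mg/kg iv and po in rat, 2 mg/kg iv and po in dog, and 10 mg/kg iv and po in monkey. Clearance, Vdss, MRT and Tmax were derived from plasma profiles; oral bioavailability came from the po and iv data.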

[2] = Volume of distribution in steady state in monkey at 10 mg/kg, iv; type: ADME, organism-based, Macaca mulatta; parameters: dose 10 mg/kg, route intravenous; details: rhesus monkey, in vivo, read-out: Vdss; in short: as §1
[3] = biological target: Amine oxidase [flavin-containing] A (Rattus norvegicus, UniProt P21396); test: Inhibition of rat MAO-A at 10 uM
Cytochrome P450 2C9 [4] = biological target: T1, Cytochrome P450 2C9 (Homo sapiens, UniProt P11712); test: Inhibition of CYP2C9; type: ADME
T1 sequence (P11712 whole entry): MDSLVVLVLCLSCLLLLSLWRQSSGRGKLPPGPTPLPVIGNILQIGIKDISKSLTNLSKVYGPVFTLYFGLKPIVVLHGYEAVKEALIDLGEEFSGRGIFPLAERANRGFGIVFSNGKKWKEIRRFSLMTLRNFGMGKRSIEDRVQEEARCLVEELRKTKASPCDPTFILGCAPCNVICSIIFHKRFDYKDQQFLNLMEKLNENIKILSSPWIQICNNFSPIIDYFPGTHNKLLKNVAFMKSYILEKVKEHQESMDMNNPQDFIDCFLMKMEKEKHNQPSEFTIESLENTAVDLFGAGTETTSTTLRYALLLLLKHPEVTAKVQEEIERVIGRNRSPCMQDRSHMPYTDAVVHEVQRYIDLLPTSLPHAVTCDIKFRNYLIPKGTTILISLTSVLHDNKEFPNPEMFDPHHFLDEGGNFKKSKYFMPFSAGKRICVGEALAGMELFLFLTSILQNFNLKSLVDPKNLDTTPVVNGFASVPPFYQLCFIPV

[5] = Volume of distribution in steady state in rat at 10 mg/kg, iv; type: ADME, organism-based; parameters: dose 10 mg/kg, route intravenous; details: in vivo, read-out: Vdss; in short: as §1
[6] = biological target: Amine oxidase [flavin-containing] B (Rattus norvegicus, UniProt P19643); test: Inhibition of rat MAO-B at 10 uM
[7] = […] residence time in monkey at 10 mg/kg, iv; type: ADME, organism-based, Macaca mulatta; parameters: dose 10 mg/kg, route intravenous; details: rhesus monkey, in vivo; in short: as §1
[8] = Half life in dog at 2 mg/kg, iv; type: ADME, organism-based, Canis lupus familiaris; parameters: dose 2 mg/kg, route intravenous; details: in vivo
In short: (§2)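 Fasted animals, n = 3 per species (rat, dog, monkey). Compound was dosed iv or po in a vehicle of 10 mg/mL in PEG400/water (1:1, v/v). Parameters reported were CLtotal, Vdss, t1/2, MRT, Cmax, Tmax and oral bioavailability.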

[9] = Half life in monkey at 10 mg/kg, iv; type: ADME, organism-based, Macaca mulatta; parameters: dose 10 mg/kg, route intravenous; details: rhesus monkey, in vivo; in short: as §2
[10] = Half life in rat at 10 mg/kg, iv; type: ADME, organism-based; parameters: dose 10 mg/kg, route intravenous; details: in vivo; in short: as §2
[11] = biological target: Voltage-gated inwardly rectifying potassium channel KCNH2 (Homo sapiens, UniProt Q12809); test: Inhibition of human ERG
Voltage-gated inwardly rectifying potassium channel KCNH2, sequence (Q12809 whole entry): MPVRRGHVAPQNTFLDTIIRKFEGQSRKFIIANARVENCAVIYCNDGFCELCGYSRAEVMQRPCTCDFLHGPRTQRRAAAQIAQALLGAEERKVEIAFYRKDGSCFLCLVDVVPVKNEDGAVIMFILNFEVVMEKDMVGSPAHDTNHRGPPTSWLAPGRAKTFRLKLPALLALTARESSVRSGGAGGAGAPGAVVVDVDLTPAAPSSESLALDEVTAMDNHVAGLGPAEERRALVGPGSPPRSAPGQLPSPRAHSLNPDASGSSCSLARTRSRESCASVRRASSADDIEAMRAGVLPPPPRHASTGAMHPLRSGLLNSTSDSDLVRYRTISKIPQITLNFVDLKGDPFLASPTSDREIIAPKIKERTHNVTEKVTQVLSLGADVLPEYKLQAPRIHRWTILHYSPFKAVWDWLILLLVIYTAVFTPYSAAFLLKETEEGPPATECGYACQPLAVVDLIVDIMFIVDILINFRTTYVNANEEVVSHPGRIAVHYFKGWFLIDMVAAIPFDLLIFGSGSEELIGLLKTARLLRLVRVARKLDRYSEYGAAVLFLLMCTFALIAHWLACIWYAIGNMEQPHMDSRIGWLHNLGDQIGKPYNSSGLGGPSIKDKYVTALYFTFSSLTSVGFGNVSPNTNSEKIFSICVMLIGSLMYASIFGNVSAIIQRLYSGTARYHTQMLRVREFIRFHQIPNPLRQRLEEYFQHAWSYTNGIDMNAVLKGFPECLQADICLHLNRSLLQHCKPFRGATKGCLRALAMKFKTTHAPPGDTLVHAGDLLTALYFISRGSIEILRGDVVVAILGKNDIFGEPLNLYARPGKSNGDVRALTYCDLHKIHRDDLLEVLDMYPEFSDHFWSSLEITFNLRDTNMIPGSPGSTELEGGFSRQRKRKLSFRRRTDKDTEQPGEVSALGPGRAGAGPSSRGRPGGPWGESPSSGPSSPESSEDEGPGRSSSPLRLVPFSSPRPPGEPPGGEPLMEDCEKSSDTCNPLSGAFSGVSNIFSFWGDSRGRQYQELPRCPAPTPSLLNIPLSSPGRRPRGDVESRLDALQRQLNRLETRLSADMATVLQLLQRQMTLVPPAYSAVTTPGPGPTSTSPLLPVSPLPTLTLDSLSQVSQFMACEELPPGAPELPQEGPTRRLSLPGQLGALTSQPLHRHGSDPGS

[12] = Total clearance in monkey at 10 mg/kg, iv; type: ADME, organism-based, Macaca mulatta; parameters: dose 10 mg/kg, route intravenous; details: rhesus monkey, in vivo; in short: as §1
[13] = […] residence time in dog at 2 mg/kg, iv; type: ADME, organism-based, Canis lupus familiaris; parameters: dose 2 mg/kg, route intravenous; details: in vivo; in short: as §1
[14] = Total clearance in dog at 2 mg/kg, iv; type: ADME, organism-based, Canis lupus familiaris; parameters: dose 2 mg/kg, route intravenous; details: in vivo; in short: as §1
Prothrombin = Prothrombin (Homo sapiens, UniProt P00734); test: Inhibition of human Thrombin
Cytochrome P450 2C9 [15] = biological target: T1, Cytochrome P450 2C9; test: Inhibition of CYP2C9 by HHA assay; type: ADME
Cytochrome P450 3A4 [16] = biological target: T2, Cytochrome P450 3A4 (Homo sapiens, UniProt P08684); test: Inhibition of CYP3A4 by HHA assay; type: ADME
T2 sequence (P08684 whole entry): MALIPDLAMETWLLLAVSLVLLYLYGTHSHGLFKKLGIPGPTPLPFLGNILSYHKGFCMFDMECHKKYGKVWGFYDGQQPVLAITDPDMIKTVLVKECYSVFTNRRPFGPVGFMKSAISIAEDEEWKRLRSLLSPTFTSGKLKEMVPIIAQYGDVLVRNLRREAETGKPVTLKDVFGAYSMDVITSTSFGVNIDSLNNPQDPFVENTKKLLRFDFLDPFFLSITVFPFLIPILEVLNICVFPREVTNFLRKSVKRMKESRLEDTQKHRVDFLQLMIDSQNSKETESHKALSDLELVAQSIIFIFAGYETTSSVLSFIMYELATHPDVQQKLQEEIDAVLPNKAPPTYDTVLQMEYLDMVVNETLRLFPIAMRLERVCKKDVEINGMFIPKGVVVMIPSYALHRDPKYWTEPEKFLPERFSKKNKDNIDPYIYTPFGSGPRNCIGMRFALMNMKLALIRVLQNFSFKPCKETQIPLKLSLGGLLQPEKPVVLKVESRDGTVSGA

[17] = […] residence time in rat at 10 mg/kg, iv; type: ADME, organism-based; parameters: dose 10 mg/kg, route intravenous; details: in vivo; in short: as §1
[18] = Oral bioavailability in dog at 2 mg/kg; type: ADME, organism-based, Canis lupus familiaris; details: in vivo; in short: as §1
[19] = biological target: T3, Voltage-gated L-type calcium channel (Rattus norvegicus, UniProt P22002+Q02485+P27732); test: Inhibition of rat L type calcium channel at DHP site at 10 uM
Cytochrome P450 2C19 [20] = biological target: T4, Cytochrome P450 2C19 (Homo sapiens, UniProt P33261); test: Inhibition of CYP2C19 by HHA assay; type: ADME
T4 sequence (P33261 whole entry): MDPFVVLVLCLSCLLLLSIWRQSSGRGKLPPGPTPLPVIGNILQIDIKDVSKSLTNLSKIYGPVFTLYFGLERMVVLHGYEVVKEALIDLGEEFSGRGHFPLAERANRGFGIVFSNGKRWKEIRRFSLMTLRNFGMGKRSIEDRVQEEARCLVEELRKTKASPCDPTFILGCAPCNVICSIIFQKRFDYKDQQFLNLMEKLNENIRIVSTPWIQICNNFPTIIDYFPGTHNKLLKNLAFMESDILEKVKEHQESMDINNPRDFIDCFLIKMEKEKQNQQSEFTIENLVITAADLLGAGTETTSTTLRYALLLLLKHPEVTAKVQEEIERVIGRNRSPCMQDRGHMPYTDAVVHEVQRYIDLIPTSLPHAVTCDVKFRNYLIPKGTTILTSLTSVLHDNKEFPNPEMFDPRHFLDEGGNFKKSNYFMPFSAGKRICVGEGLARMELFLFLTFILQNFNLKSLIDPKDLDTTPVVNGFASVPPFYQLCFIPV

Cytochrome P450 1A2 = Cytochrome P450 1A2 (Homo sapiens, UniProt P05177); test: Inhibition of CYP1A2; type: ADME
Plasminogen = Plasminogen (Homo sapiens, UniProt P00747); test: Inhibition of human plasmin
[21] = Oral bioavailability in rat at 10 mg/kg; type: ADME, organism-based; details: in vivo; in short: as §1
Cytochrome P450 2C19 [22] = biological target: T4, Cytochrome P450 2C19; test: Inhibition of CYP2C19; type: ADME
[23] = biological target: Urokinase-type plasminogen activator (Homo sapiens, UniProt P00749); test: Inhibition of human u-PA
[24] = Tmax in monkey at 10 mg/kg, po; type: ADME, organism-based, Macaca mulatta; parameters: dose 10 mg/kg, route oral; details: rhesus monkey, in vivo; in short: as §1
[25] = Tmax in rat at 10 mg/kg, po; type: ADME, organism-based; parameters: dose 10 mg/kg, route oral; details: in vivo; in short: as §1
[26] = Cmax in monkey at 10 mg/kg, po; type: ADME, organism-based, Macaca mulatta; parameters: dose 10 mg/kg, route oral; details: rhesus monkey, in vivo; in short: as §2
[27] = Total clearance in rat at 10 mg/kg, iv; type: ADME, organism-based; parameters: dose 10 mg/kg, route intravenous; details: in vivo; in short: as §1
[28] = Oral bioavailability in monkey at 10 mg/kg; type: ADME, organism-based, Macaca mulatta; details: rhesus monkey, in vivo; in short: as §1
[29] = biological target: T3, Voltage-gated L-type calcium channel; test: Inhibition of rat L type calcium channel at verapamil site at 10 uM
[30] = Cmax in dog at 2 mg/kg, po; type: ADME, organism-based, Canis lupus familiaris; parameters: dose 2 mg/kg, route oral; details: in vivo; in short: as §2
[31] = biological target: Nuclear receptor subfamily 1 group I member 2 (Homo sapiens, UniProt O75469); test: Inhibition of PXR
Nuclear receptor subfamily 1 group I member 2, sequence (O75469 whole entry): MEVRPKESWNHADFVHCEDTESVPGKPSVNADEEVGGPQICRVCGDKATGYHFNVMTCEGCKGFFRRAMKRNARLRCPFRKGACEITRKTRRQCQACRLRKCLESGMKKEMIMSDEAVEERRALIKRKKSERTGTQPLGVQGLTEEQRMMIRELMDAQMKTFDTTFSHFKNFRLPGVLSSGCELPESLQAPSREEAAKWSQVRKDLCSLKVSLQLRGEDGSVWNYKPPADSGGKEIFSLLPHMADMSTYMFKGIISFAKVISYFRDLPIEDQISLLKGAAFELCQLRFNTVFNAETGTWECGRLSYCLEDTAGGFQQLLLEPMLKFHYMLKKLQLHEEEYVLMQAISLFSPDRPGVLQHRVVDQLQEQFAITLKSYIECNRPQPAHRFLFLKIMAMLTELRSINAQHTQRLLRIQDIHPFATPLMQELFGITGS

Cytochrome P450 3A4 [32] = biological target: T2, Cytochrome P450 3A4; test: Inhibition of CYP3A4 using BZR as substrate; type: ADME
Cytochrome P450 3A4 [33] = biological target: T2, Cytochrome P450 3A4; test: Inhibition of CYP3A4 using BFC as a substrate; type: ADME
[34] = Cmax in rat at 10 mg/kg, po; type: ADME, organism-based; parameters: dose 10 mg/kg, route oral; details: in vivo; in short: as §2
[35] = biological target: Vitamin K-dependent protein C (Homo sapiens, UniProt P04070); test: Inhibition of human Activated protein C
Vitamin K-dependent protein C, sequence (P04070 43-197 limits assumed): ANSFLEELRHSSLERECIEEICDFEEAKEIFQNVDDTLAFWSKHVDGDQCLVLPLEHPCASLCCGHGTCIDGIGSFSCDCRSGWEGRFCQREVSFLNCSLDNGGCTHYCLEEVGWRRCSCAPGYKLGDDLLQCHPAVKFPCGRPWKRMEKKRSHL
Vitamin K-dependent protein C, sequence (P04070 212-461 limits assumed): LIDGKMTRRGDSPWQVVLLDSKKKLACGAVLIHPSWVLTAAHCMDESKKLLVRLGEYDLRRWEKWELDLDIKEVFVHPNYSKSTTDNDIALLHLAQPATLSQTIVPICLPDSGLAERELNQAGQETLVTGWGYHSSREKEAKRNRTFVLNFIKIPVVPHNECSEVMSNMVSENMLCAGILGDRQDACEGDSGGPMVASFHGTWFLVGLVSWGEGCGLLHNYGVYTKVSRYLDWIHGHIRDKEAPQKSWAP

Cytochrome P450 2D6 [36] = biological target: T5, Cytochrome P450 2D6 (Homo sapiens, UniProt P10635); test: Inhibition of CYP2D6; type: ADME
T5 sequence (P10635 whole entry): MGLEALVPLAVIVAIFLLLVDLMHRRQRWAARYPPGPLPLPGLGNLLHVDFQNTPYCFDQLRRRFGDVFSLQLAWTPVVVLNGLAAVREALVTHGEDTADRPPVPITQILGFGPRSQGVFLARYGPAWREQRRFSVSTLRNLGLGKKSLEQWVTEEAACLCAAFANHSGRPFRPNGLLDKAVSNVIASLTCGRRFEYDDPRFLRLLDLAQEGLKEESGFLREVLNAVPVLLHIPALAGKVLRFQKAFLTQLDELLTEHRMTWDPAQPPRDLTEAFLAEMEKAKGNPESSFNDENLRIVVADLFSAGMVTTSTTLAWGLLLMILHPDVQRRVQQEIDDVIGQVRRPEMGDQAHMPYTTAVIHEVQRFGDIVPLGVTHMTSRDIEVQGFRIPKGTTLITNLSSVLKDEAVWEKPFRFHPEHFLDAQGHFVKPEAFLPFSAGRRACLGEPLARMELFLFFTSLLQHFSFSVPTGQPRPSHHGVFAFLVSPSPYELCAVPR

Cytochrome P450 2D6 [37] = biological target: T5, Cytochrome P450 2D6; test: Inhibition of CYP2D6 by HHA assay; type: ADME
[38] = biological target: Tissue-type plasminogen activator (Homo sapiens, UniProt P00750); test: Inhibition of human t-PA
Tissue-type plasminogen activator, sequence (P00750 whole entry): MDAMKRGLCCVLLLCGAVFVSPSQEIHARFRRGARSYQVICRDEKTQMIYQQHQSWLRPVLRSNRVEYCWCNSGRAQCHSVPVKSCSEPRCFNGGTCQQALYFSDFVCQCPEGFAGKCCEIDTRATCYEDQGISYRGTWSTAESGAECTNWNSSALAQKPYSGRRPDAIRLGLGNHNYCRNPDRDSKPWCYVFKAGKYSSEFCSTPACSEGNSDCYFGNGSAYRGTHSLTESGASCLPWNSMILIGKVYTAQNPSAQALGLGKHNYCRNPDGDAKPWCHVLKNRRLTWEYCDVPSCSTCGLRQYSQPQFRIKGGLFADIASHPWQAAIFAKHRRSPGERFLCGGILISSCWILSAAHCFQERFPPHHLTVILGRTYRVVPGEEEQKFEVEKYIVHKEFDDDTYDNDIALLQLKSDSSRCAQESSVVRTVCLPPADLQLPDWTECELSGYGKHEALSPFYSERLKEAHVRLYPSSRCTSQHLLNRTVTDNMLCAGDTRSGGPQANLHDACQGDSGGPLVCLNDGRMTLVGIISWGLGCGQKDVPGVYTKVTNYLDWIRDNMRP

[39] = Plasma protein binding in Sprague-Dawley rat plasma at 30 mg/kg, id; type: ADME, organism-based; parameters: dose 30 mg/kg, route intraduodenal; details: read-out: PPB (converted)
[40] = Volume of distribution in steady state in dog at 2 mg/kg, iv; type: ADME, organism-based, Canis lupus familiaris; parameters: dose 2 mg/kg, route intravenous; details: in vivo, read-out: Vdss; in short: as §1

SMILES: Cc1cc2cc(N=C(NC(=O)c3ccc(C(=O)N(C)C)nc3)N[C@H]3CCCCN(CC(=O)N4CCCC4)C3=O)ccc2o1
- Tmax [1]: 1.3 h
- Vd [2]: 2.3 L/kg
- Activity [3]: Not Active
- IC50 (Cytochrome P450 2C9 [4]): 43 µM and > 40 µM
- Vd [5]: 3.3 L/kg
- Activity [6]: Not Active
- MRT [7]: 4 h
- half-life [8]: 8.6 h
- half-life [9]: 14 h
- half-life [10]: 1.6 h
- Activity [11]: Not Active
- clearance [12]: 11 mL/min/kg
- MRT [13]: 9 h
- clearance [14]: 1.9 mL/min/kg
- Ki (Prothrombin): 2.3 µM
- IC50 (Cytochrome P450 2C9 [15]): > 200 µM
- IC50 (Cytochrome P450 3A4 [16]): > 200 µM
- MRT [17]: 2 h
- bioavailability [18]: 77%
- Activity [19]: Not Active
- IC50 (Cytochrome P450 2C19 [20]): > 200 µM
- IC50 (Cytochrome P450 1A2): > 40 µM
- Ki (Plasminogen): > 16 µM
- bioavailability [21]: 55%
- IC50 (Cytochrome P450 2C19 [22]): 51 µM and 40 µM
- Ki [23]: > 7.8 µM
- Tmax [24]: 1.8 h
- Tmax [25]: 0.6 h
- Cmax [26]: 2100 ng/mL
- clearance [27]: 27 mL/min/kg
- bioavailability [28]: 28%
- Activity [29]: Not Active
- Cmax [30]: 2800 ng/mL
- Activity [31]: Not Active
- IC50 (Cytochrome P450 3A4 [32]): > 40 µM
- IC50 (Cytochrome P450 3A4 [33]): 39 µM
- Cmax [34]: 2200 ng/mL
- Ki [35]: > 18 µM
- IC50 (Cytochrome P450 2D6 [36]): > 40 µM
- IC50 (Cytochrome P450 2D6 [37]): > 200 µM
- Ki [38]: 0.665 µM
- fraction unbound [39]: 0.28
- Vd [40]: 0.96 L/kg
